Reference: ChEMBL document CHEMBL4229410, “Facile construction of fused benzimidazole-isoquinolinones that induce cell-cycle arrest and apoptosis in colorectal cancer cells” (Bioorg Med Chem, 2018)
Active and inactive are the calls of the source. The calls are words filed in the database; no cut-off is given here.

Legend:
HT-29 [1] = test: Antiproliferative activity against human HT-29 cells after 48 hrs by BrdU/DAPI staining based immunofluorescence assay; type: functional, cell-based
Outline: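 Cells seeded at 20,000 per well after reaching 80% confluence; exposed 48 h to 0, 25, 50, 75 μM, then 10 μM BrdU for 2 h. Paraformaldehyde fixation, 2 M HCl 30 min, 10% goat serum block, anti-BrdU primary overnight at 4 °C, secondary 120 min at room temperature, DAPI 300 nM. Fluorescence microscopy; percent BrdU-positive nuclei, mean ± SD of three independent experiments.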

[2] = target: MAP/microtubule affinity-regulating kinase 3 (Homo sapiens, UniProt P27448); test: Inhibition of full length human MARK3 (M1 to L729 residues) expressed in bacterial expression system assessed as residual activity at 5 uM by KINOMEscan assay relative to control
MAP/microtubule affinity-regulating kinase 3, sequence (P27448 whole entry, looked up, the tested form may be a part): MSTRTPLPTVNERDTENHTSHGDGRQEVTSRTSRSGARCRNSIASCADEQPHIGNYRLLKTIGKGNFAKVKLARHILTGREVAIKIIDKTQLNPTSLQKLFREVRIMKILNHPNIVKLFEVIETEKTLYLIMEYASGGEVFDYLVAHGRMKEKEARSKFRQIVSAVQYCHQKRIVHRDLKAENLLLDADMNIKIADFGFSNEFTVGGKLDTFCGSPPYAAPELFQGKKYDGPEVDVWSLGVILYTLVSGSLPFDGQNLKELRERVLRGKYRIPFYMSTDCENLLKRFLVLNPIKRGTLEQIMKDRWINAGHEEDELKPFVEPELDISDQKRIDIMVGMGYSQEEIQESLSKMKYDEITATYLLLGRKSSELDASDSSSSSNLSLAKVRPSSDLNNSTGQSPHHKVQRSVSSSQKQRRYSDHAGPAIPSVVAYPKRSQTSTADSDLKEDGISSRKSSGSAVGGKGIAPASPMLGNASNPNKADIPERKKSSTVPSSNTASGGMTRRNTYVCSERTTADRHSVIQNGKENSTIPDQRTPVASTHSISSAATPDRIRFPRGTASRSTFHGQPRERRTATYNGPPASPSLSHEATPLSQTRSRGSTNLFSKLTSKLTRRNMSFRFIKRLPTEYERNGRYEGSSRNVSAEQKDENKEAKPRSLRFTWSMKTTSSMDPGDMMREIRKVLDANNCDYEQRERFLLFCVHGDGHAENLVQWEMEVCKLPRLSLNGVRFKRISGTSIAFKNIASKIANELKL

SW-620 [3] = test: Induction of apoptosis in human SW620 cells assessed as increase in apoptotic bodies after 48 hrs by Hoechst 33342 staining based fluorescence microscopic analysis; type: functional, cell-based
[4] = target: Tyrosine-protein kinase ABL1 (Homo sapiens, UniProt P00519, T315I); test: Binding affinity to human phosphorylated ABL1 T315I mutant (S229 to K512 residues) expressed in mammalian expression system by KINOMEscan assay
[5] = target: Proto-oncogene tyrosine-protein kinase receptor Ret (Homo sapiens, UniProt P07949); test: Binding affinity to human RET (E713 to D1014 residues) expressed in bacterial expression system by KINOMEscan assay
Proto-oncogene tyrosine-protein kinase receptor Ret, sequence (P07949 whole entry, the tested form may be a part): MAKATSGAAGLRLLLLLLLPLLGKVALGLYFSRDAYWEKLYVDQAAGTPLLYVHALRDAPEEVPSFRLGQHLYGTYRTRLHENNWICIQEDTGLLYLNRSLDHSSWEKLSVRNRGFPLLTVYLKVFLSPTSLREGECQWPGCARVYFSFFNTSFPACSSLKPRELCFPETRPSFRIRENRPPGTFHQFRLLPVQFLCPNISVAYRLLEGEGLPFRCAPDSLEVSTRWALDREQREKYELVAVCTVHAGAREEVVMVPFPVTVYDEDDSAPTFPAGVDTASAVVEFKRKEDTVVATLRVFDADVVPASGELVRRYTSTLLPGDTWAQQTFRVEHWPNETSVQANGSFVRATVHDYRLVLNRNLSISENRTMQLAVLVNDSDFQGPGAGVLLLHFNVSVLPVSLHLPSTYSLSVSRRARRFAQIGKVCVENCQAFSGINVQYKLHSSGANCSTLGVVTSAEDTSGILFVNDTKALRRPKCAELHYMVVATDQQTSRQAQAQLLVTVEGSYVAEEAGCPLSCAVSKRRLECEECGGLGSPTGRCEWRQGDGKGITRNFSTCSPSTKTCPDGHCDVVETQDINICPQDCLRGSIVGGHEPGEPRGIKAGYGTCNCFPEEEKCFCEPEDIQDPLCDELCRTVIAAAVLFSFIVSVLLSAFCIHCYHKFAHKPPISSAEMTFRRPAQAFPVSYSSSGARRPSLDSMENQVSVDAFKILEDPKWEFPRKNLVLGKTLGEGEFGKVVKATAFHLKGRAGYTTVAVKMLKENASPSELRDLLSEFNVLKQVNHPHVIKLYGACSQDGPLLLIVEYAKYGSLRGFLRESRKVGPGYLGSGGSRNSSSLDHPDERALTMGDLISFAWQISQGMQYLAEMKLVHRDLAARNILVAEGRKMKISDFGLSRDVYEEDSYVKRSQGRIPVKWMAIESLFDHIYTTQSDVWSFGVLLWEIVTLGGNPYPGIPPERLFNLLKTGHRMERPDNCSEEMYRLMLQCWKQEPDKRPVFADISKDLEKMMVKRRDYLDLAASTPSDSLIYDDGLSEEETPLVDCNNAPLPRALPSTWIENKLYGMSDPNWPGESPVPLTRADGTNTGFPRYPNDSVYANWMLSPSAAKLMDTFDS

[6] = target: Serine/threonine-protein kinase PLK4 (Homo sapiens, UniProt O00444); test: Binding affinity to partial length human PLK4 (M1 to S273 residues) expressed in mammalian expression system by KINOMEscan assay
Serine/threonine-protein kinase PLK4, sequence (O00444 whole entry, the tested form may be a part): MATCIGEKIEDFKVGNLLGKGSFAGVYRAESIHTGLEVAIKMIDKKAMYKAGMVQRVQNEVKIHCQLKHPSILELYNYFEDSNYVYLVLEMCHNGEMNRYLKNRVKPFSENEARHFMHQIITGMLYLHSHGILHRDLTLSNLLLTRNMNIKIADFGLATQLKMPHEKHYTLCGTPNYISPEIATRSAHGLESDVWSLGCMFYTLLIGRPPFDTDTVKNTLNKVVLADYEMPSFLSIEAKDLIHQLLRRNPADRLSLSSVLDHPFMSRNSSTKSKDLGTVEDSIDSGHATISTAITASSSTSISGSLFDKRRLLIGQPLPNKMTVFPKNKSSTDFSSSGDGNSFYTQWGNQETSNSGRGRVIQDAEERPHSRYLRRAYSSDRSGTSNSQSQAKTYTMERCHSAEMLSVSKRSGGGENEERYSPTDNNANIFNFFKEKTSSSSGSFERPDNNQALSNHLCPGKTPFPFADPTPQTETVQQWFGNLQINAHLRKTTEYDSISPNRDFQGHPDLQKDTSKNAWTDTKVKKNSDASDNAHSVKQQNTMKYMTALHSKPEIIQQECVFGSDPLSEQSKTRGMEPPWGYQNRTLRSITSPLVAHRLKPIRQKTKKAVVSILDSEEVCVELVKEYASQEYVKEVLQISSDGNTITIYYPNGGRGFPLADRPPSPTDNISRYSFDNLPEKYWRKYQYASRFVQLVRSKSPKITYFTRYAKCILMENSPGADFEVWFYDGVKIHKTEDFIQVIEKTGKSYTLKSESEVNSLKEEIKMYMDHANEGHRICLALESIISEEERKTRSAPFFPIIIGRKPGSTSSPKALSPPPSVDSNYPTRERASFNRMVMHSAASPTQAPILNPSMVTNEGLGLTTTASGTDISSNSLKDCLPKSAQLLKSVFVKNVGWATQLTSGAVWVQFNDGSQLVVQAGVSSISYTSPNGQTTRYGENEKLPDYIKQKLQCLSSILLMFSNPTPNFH

[7] = target: Serine/threonine-protein kinase PLK3 (Homo sapiens, UniProt Q9H4B4); test: Binding affinity to partial length human PLK3 (A42 to L334 residues) expressed in mammalian expression system by KINOMEscan assay
Serine/threonine-protein kinase PLK3, sequence (Q9H4B4 whole entry, the tested form may be a part): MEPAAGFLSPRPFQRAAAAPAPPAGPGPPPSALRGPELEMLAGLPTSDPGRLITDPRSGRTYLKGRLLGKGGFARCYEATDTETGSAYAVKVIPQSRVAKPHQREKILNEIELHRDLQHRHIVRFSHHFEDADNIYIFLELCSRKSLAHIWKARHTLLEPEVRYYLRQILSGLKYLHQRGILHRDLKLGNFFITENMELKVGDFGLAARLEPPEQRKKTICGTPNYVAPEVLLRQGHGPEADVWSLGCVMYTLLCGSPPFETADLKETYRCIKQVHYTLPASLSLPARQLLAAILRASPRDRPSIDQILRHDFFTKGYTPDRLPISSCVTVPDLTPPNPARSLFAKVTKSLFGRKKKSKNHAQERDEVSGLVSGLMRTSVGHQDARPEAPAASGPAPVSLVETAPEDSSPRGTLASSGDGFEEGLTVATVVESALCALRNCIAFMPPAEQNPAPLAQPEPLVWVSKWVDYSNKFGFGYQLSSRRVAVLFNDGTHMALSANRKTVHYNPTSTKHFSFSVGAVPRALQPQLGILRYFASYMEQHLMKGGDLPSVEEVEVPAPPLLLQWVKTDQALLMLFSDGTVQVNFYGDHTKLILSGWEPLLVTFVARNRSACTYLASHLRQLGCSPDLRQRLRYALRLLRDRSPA

HT-29 [8] = test: Induction of apoptosis in human HT-29 cells assessed as necrotic cells at 75 uM after 48 hrs by Annexin-V-FITC/propidium iodide staining based flow cytometry (reference value: 1.6%); type: functional
[9] = target: Dual specificity tyrosine-phosphorylation-regulated kinase 1B (Homo sapiens, UniProt Q9Y463); test: Binding affinity to full length human DYRK1B (M1 to S629 residues) expressed in bacterial expression system by KINOMEscan assay
SW-620 [10] = test: Down regulation of CDK1 expression in human SW620 cells after 48 hrs by Western blot analysis; type: functional, cell-based
Outline: (§1)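 HT29 or SW620 cells were treated at 0, 25, 50 and 75 μM for 48 h and lysed in RIPA with protease and phosphatase inhibitors. Protein was quantified by BCA. 50 μg lysate was run on 8–15% SDS-PAGE and transferred to PVDF. Blocking was 5% BSA/TBST for 2 h; primary antibodies were applied overnight at 4 °C, then HRP secondary 1 h at room temperature.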

SW-620 [11] = test: Effect on total AKT expression in human SW620 cells up to 75 uM after 48 hrs by Western blot analysis; type: ADME, cell-based; conditions: sw-620, 48 h; outline: as §1
[12] = target: Non-receptor tyrosine-protein kinase TYK2 (Homo sapiens, UniProt P29597); test: Inhibition of human TYK2 JH1 catalytic domain (V877 to C1187 residues) expressed in mammalian expression system assessed as residual activity at 5 uM by KINOMEscan assay relative to control
Non-receptor tyrosine-protein kinase TYK2, sequence (P29597 whole entry, the tested form may be a part): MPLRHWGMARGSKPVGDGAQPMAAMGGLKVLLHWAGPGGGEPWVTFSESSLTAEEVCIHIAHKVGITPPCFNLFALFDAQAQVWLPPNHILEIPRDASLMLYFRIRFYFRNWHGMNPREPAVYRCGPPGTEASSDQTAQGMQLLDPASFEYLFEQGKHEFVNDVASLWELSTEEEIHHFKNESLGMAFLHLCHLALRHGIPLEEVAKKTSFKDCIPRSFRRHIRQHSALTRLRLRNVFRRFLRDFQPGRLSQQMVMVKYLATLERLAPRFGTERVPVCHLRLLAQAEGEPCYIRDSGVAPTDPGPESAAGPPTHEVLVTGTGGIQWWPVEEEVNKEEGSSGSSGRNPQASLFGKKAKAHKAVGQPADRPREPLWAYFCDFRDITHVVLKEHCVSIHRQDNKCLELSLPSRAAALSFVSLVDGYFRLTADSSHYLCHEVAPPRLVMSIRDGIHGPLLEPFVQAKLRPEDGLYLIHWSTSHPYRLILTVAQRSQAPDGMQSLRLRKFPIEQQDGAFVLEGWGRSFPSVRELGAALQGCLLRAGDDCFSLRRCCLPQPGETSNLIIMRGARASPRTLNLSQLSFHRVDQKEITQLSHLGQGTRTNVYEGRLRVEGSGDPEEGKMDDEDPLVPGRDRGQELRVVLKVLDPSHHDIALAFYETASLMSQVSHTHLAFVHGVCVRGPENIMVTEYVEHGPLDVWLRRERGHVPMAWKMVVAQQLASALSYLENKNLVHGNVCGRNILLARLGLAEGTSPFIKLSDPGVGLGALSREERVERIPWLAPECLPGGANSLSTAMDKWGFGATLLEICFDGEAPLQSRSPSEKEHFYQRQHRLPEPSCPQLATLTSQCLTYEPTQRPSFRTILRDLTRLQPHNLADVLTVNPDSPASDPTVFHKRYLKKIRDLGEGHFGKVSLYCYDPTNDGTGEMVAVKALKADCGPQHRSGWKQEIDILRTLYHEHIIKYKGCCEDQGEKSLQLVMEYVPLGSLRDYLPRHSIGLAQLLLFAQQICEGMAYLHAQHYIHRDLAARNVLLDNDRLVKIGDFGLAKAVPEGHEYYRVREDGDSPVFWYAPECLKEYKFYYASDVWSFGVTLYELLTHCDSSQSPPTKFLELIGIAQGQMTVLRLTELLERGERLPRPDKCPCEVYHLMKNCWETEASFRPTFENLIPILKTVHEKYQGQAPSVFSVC

[13] = target: Mitogen-activated protein kinase 3 (Homo sapiens, UniProt P27361); test: Inhibition of full length human ERK1 (M1 to P379 residues) expressed in bacterial expression system assessed as residual activity at 5 uM by KINOMEscan assay relative to control
[14] = test system: Tyrosine-protein kinase ABL1 (Homo sapiens), P00519 [E255K]; test: Inhibition of human phosphorylated ABL1 E255K mutant (S229 to K512 residues) expressed in mammalian expression system assessed as residual activity at 5 uM by KINOMEscan assay relative to control
HT-29 [15] = test: Inhibition of PI3K/AKT signaling pathway in human HT-29 cells assessed as reduction in mTOR phosphorylation up to 75 uM after 48 hrs by Western blot analysis; type: cell-based
[16] = target: cAMP-dependent protein kinase catalytic subunit alpha (Homo sapiens, UniProt P17612); test: Binding affinity to human PKACalpha (G10 to F351 residues) expressed in bacterial expression system by KINOMEscan assay
[17] = target: Rho-associated protein kinase 2 (Homo sapiens, UniProt O75116); test: Binding affinity to human ROCK2 (M1 to T431 residues) expressed in mammalian expression system by KINOMEscan assay
[18] = target: Cyclin-dependent kinase 3 (Homo sapiens, UniProt Q00526); test: Inhibition of full length human CDK3 (M1 to H305 residues) expressed in bacterial expression system assessed as residual activity at 5 uM by KINOMEscan assay relative to control
Cyclin-dependent kinase 3, sequence (Q00526 whole entry, looked up, the tested form may be a part): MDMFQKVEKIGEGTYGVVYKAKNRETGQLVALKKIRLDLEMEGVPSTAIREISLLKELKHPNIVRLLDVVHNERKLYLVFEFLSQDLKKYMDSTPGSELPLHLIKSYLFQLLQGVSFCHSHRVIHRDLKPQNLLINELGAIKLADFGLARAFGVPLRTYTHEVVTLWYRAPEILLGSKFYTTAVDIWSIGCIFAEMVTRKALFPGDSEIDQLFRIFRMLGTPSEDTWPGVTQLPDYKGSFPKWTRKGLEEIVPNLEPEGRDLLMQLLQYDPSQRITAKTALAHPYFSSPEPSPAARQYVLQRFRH

[19] = target: Mitogen-activated protein kinase 11 (Homo sapiens, UniProt Q15759); test: Binding affinity to full length human p38beta (M1 to Q364 residues) expressed in bacterial expression system by KINOMEscan assay
[20] = target: Cyclin-dependent kinase 7 (Homo sapiens, UniProt P50613); test: Inhibition of full length human CDK7 (M1 to L344 residues) expressed in mammalian expression system assessed as residual activity at 5 uM by KINOMEscan assay relative to control
[21] = target: Mast/stem cell growth factor receptor Kit (Homo sapiens, UniProt P10721, D816V); test: Binding affinity to human KIT (I571 to D952 residues) D816V mutant expressed in bacterial expression system by KINOMEscan assay
SW-620 [22] = test: Cell cycle arrest in human SW620 cells assessed as accumulation at S-phase at 25 uM after 48 hrs by propidium iodide staining based flow cytometry (reference value: 43.72%); type: functional
HT-29 [23] = test: Induction of apoptosis in human HT-29 cells assessed as late apoptotic cells at 75 uM after 48 hrs by Annexin-V-FITC/propidium iodide staining based flow cytometry (reference value: 4.1%); type: functional
[24] = target: Receptor tyrosine-protein kinase erbB-2 (Homo sapiens, UniProt P04626); test: Inhibition of human ERBB2 (K646 to V1225 residues) expressed in mammalian expression system assessed as residual activity at 5 uM by KINOMEscan assay relative to control
[25] = target: Cyclin-dependent kinase 16 (Homo sapiens, UniProt Q00536); test: Inhibition of human PCTK1 (G160 to A474 residues) expressed in mammalian expression system assessed as residual activity at 5 uM by KINOMEscan assay relative to control
[26] = target: RAC-beta serine/threonine-protein kinase (Homo sapiens, UniProt P31751); test: Inhibition of human AKT2 expressed in bacterial expression system assessed as residual activity at 5 uM by KINOMEscan assay relative to control
[27] = target: Tyrosine-protein kinase JAK2 (Homo sapiens, UniProt O60674); test: Binding affinity to human JAK2 JH1 catalytic domain (A829 to G1132 residues) expressed in mammalian expression system by KINOMEscan assay

CC(C)CN(C(=O)c1cccnc1)c1c2ccccc2c(=O)n2c1[nH]c1ccccc12
Activity (HT-29 [1]): Dose-dependent effect
Activity [2]: 94%
Activity (SW-620 [3]): Dose-dependent effect
Kd [4]: ≥ 5 µM
Kd [5]: ≥ 5 µM
Kd [6]: ≥ 5 µM
Kd [7]: ≥ 5 µM
Activity (HT-29 [8]): 18.8%
Kd [9]: ≥ 5 µM
Activity (SW-620 [10]): Dose-dependent effect
Activity (SW-620 [11]): Non-Toxic
Activity [12]: 73%
Activity [13]: 82%
Activity [14]: 69%
inhibition (HT-29 [15]): Active
Kd [16]: ≥ 5 µM
Kd [17]: ≥ 5 µM
Activity [18]: 95%
Kd [19]: ≥ 5 µM
Activity [20]: 100%
Kd [21]: ≥ 5 µM
Activity (SW-620 [22]): 43.71%
Activity (HT-29 [23]): 31.1%
Activity [24]: 97%
Activity [25]: 95%
Activity [26]: 100%
Kd [27]: ≥ 5 µM
